Measurements collected from several papers.
Protocols differ between the studies behind these lines.

Compound | target or system | test | conditions | endpoint | result
Cc1ccc(C(CS(=O)(=O)c2ccccc2)=NNc2nc(-c3ccc(OCCCCOc4ccc(-c5csc(NN=C(CS(=O)(=O)c6ccccc6)c6ccc(C)cc6)n5)cc4)cc3)cs2)cc1 | SK-MEL-23 | cell growth or viability, MTT | 100 µM, 48 h | viability | 37.2%
O=C(Nc1ccccc1-c1ccc(F)c(F)c1)c1nccnc1C(F)(F)F | Cladosporium cucumerinum | microbial growth |  | EC50 | < 0.1 µg/mL
CCCCOc1cccc(-c2cnc3c(n2)CCCC3)c1 | Haemonchus contortus | parasite motility | 24 h, larva | IC50 | ~49.5 µM
CCc1cc(Nc2cc(=O)n(CCCCO)c(=O)[nH]2)ccc1C | Eggerthella lenta | microbial growth, agar dilution | 48 h | MIC | > 32 µg/mL
Cc1cc(Nc2ncc(Cl)c(Nc3ccccc3S(=O)(=O)C(C)C)n2)c(OC(C)C)cc1C1CCNCC1 | NCI-H2228 | cell growth or viability, MTT | 5 µg/mL, 72 h | inhibition | 93.5%
Cc1ccc(C(CS(=O)(=O)c2ccccc2)=NNC2=NC(=O)C(=NNc3ccc([N+](=O)[O-])cc3)S2)cc1 | SK-MEL-23 | cell growth or viability, MTT | 6.3 µM, 48 h | viability | 56.6%
O=c1[nH]c(NCc2ccc(Cl)c(Cl)c2)nc2ncn(CCN3CCOCC3)c12 | Eggerthella lenta | microbial growth, agar dilution | 48 h | MIC | > 32 µg/mL
Cc1ccc(C(CS(=O)(=O)c2ccccc2)=NN=C2N=C(c3ccc(Br)cc3)CS2)cc1 | SK-MEL-23 | cell growth or viability, MTT | 25 µM, 48 h | viability | 54.9%
CCCCc1cccc(-c2cnc3c(n2)CCCC3)c1 | Haemonchus contortus | parasite motility | 24 h, larva | IC50 | 32.4 µM
Cc1ccc(C(CS(=O)(=O)c2ccccc2)=NNC2=NC(=O)C(=NNc3ccccc3)S2)cc1 | SK-MEL-23 | cell growth or viability, MTT | 6.3 µM, 48 h | viability | 36.3%
C[C@@H](Oc1cc(-c2cnn(C3CCNCC3)c2)cnc1N)c1c(Cl)ccc(F)c1Cl | NCI-H2228 | cell growth or viability, MTT | 0.04 µg/mL, 72 h | inhibition | 45.9%
CCCCOc1ccc(-c2cnc3c(n2)CCCC3)cc1 | Haemonchus contortus | parasite motility | 48 h, larva | IC50 | 6.9 µM
